The results in this text go back to ChEMBL document CHEMBL3232958, “Antiproliferative and uncoupling effects of delocalized, lipophilic, cationic gallic acid derivatives on cancer cell lines. Validation in vivo in singenic mice” (J Med Chem, 2014).

The source made the active and inactive calls. No cut-off for these calls is given here.

The subject of test [1] is TA3/Ha. In words: Cytotoxicity against mouse TA3/Ha cells up to 24 hrs by lactate dehydrogenase assay. The format is functional, cell-based. In a few lines: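 LDH release measured with a kit on 2 × 10^5 cells/mL incubated at 37 °C, 5% CO2, 90% humidity. Supernatant taken after centrifugation at 600g for 3 min, then 30 min with reaction mix at room temperature; absorbance read at 450 nm.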

The test system of another test is TA3/Ha (Mus musculus). In words: Induction of mitochondrial swelling in mouse TA3/Ha cell mitochondria at 0.15 mM by UV/vis spectrophotometer analysis in presence of dithiothreitol.
The subject of test [2] is TA3/Ha. Put plainly: Induction of apoptosis in mouse TA3/Ha cells assessed as caspase 3 activation at 0.5 uM after 24 hrs by Western blot analysis. The test is classed as functional, cell-based. A digest of the protocol: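 Caspase 3 measured by Western blot. RIPA lysates, 50 μg protein run on 12% SDS–PAGE. Anti-caspase 3 (1:1000) and tubulin loading control (1:10000) overnight at 4 °C; HRP secondary for 2 h. ECL detection and densitometry.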

Test [3] has as its system TA3/Ha. In words: Induction of mitochondrial swelling in mouse TA3/Ha cell mitochondria at 0.15 mM by UV/vis spectrophotometer analysis in presence of N-acetylcysteine. The test is classed as functional. In a few lines: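 Same swelling set-up with TA3/Ha mitochondria at 0.15 mM cation, in the presence of NEM, DTT or NAC. Mean ± SEM of at least three experiments, ANOVA with Bonferroni test.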

Test [4] can be described thus: Cell cycle arrest in mouse TA3/Ha cells assessed as accumulation at G0/G1 phase at 0.1 to 5 uM after 24 hrs. The format is functional, cell-based.
The test system of the next test is TA3-MTX-R. Put plainly: Induction of mitochondrial swelling in mouse TA3-MTX-R cell mitochondria at 0.05 to 0.20 mM by UV/vis spectrophotometer analysis. The format is functional.
Test [5] relates to TA3/Ha. In words: Induction of apoptosis in mouse TA3/Ha cells assessed as early stage apoptotic cells at 0.5 uM after 24 to 48 hrs using annexin V/propidium iodide staining by flow cytometry. The test is classed as functional, cell-based. In a few lines:
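Annexin V-FITC/PI flow cytometry on 1 × 10^5 cells/mL treated for 24 and 48 h at 37 °C, 5% CO2. 5 min staining at room temperature; 5000 events recorded. Early apoptosis scored as annexin V+/PI−. Staurosporine 10 μM as positive control; at least three experiments, ANOVA with Bonferroni test.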
In general terms: Flow cytometry measures light scatter and fluorescence of single cells or particles in a stream.

In test [6] the test system is TA3/Ha. In words: Decrease of mitochondrial transmembrane potential in mouse TA3/Ha cell mitochondria at 0.5 uM after 5 mins by JC-1 staining in presence of ADP. The test is classed as functional.
The subject of test [7] is TA3/Ha. In words: Reduction of ATP level in mouse TA3/Ha cells after 2 hrs by CellTiter-Glo luminescent assay. The test is classed as functional, cell-based. A digest of the protocol: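 CellTiter-Glo luminescence on 2 × 10^5 cells/mL incubated with cation for 2 h. Aliquot held 10 min at room temperature in the dark before reading; at least three experiments.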
On the technique in general: Cellular ATP, detected with luciferase, serves as a proxy for viable cell number.

Consider `O=C(OCCCCCCCCCC[P+](c1ccccc1)(c1ccccc1)c1ccccc1)c1cc(O)c(O)c(O)c1.[Br-]`, for which the outcome (in the test on TA3/Ha [1]; with TA3/Ha [2]; in test [4]; in the test on TA3-MTX-R; with TA3/Ha [5]; in the test on TA3/Ha [6]) was Active. Also, the result in the test on TA3/Ha (Mus musculus) and with TA3/Ha [3] was inactive. Moreover, in the test with TA3/Ha [7], the Activity entry is “Dose-dependent effect”.
